The target of experiment [1] is T1, Glycine receptor subunit alpha-1 (Rattus norvegicus, UniProt P07727).
T1 sequence (P07727 whole entry): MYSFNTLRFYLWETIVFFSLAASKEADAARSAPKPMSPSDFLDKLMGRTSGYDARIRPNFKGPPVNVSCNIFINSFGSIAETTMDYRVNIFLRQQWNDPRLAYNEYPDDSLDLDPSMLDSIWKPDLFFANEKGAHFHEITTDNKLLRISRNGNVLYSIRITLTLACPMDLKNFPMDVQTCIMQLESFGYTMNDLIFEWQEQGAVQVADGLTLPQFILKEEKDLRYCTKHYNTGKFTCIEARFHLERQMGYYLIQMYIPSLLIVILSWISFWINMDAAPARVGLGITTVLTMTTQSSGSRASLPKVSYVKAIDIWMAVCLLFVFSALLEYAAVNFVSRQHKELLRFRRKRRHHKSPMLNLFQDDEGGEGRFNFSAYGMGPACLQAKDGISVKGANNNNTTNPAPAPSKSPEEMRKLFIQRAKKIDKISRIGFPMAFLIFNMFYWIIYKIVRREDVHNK
The experiment in a line: Inhibitory concentration required to inhibit [3H]strychnine binding to […]. The essentials: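 [3H]Strychnine displacement; IC50 obtained by nonlinear curve fitting to a Langmuir isotherm.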

Experiment [2] has as its target T1, Glycine receptor subunit alpha-1. Put plainly: Inhibitory concentration required to inhibit [3H]strychnine binding to […] of rat spinal cord membranes.
The species named for experiment [3] is Mus musculus. Put plainly: Change in input resistance of cultured spinal cord neurons produced at a dose 1 mM. Format: functional.
The species entered for experiment [4] is Mus musculus. Put plainly: Change in input resistance of cultured spinal cord neurons produced at a dose 1 mM+100 uM tetrodotoxin. Format: functional.
The species named for experiment [5] is Mus musculus. Put plainly: Change in input resistance of cultured spinal cord neurons produced at a dose 1 mM+100 uM strychnine. Type of experiment: functional.
For experiment [6], the species on record is Mus musculus. The experiment in a line: Change in input resistance of cultured spinal cord neurons produced at a dose 100 uM. Format: functional.
Experiment [7] is filed under the species Mus musculus. The experiment in a line: Change in input resistance of cultured spinal cord neurons produced at a dose 100 uM+100 uM tetrodotoxin. Format: functional.
For experiment [8], the species on record is Mus musculus. Put plainly: Change in input resistance of cultured spinal cord neurons produced at a dose 1 mM+100 uM bicuculline+3 uMtetrodotoxin. Type of experiment: functional.
Experiment [9] is filed under the species Mus musculus. The experiment in a line: Change in input resistance of cultured spinal cord neurons produced at a dose 100 uM+100 uM bicuculline+3 uM tetrodotoxin. Format: functional.
The species named for experiment [10] is Mus musculus. The experiment in a line: Change in input resistance of cultured spinal cord neurons produced at a dose 100 uM tetrodotoxin. Format: functional.
Experiment [11] is described as follows: Ability to displace [3H]strychnine-sensitive glycine receptor binding to rat spinal cord membranes; at 100 uM.

SMILES strings stand for the structures.

For orientation: IC50 means the point on the concentration scale where inhibition reaches its midpoint. Lower therefore signals greater potency in that assay. On to `O=C(O)C1C=CCN1` (stereo not given), for which the IC50 in experiment [1] amounted to 242 µM.
In turn, `C[C@@H](N)C(=O)O` [D-ALANINE] showed an IC50 in [2] of 90.9 µM.
The molecule `O=C(O)C1CNC1` yielded an IC50 in experiment [1] of 23.7 µM. The Activity turned out to be 83.1% in experiment [3]; 71.7% in [4]; 37.7% in experiment [5]; 9.4% in experiment [6]; 10.7% in experiment [7].
For `O=C(O)[C@@H]1CCCN1` (stereo in doubt) [PROLINE], the half-inhibitory concentration (IC50) in [1] was 414 µM.
As to `C[C@H](N)C(=O)O` [ALANINE], the IC50 in experiment [1] came to 198 µM.
As to `O=C(O)C1CCNCC1` [ISONIPECOTIC ACID], the Activity in experiment [8] is 0.1%; in [9], 3%; in experiment [3], 73.6%; in experiment [6], 19.2%. In [1], this molecule showed an IC50 of 94.1 µM.
`O=C(O)[C@@H]1CCCN1` (stereo in doubt; 8) [PROLINE]: the IC50 in experiment [1] was 17.2 µM.
Turning to `O=C(O)C1=CCNC1`, the Activity in [10] stood at 5.1%; in experiment [3] it was 60.4%; in experiment [4], 37.2%; in [5] it was 4.7%; in [6], 22.7%. The molecule further gave an IC50 in experiment [1] of 7.9 µM.
The term inhibition denotes the share of the control response that was lost under treatment. High values mean a response far below the control, low ones a response near the control. As for `O=C(O)c1cc[nH]c1`, the inhibition in experiment [11] was found to be 46%.
In turn, `O=C(O)C1CCN1` (stereo not given) yielded an IC50 in [1] of 399 µM.
As to `NCCC(=O)O` [BETA-ALANINE], in [2], the IC50 worked out at 11.6 µM.

The values are drawn from ChEMBL document CHEMBL1126139 (J Med Chem, 1992).
